Reference: the array DNA melting data of Ke et al. (doi:10.1101/2024.01.08.574731)

What was measured:
[1] = folding enthalpy; higher = less favourable; fluorescence melt of hairpins on a sequencing array, two-state fit; details: sodium 0.088 M
How it was run: (§1)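 Folding enthalpy and melting temperature come from bootstrapped two-state fits to Cy3 fluorescence of library hairpins carrying annealed Cy3 and quencher oligos on a sequenced MiSeq flow cell. Imaging was done in 50 mM Na-HEPES pH 8.0, 25 mM NaCl, stepping by 2.5 °C up to 60 °C, and signals were normalised to pre-quench Cy3 and to control constructs. Results of four replicates were combined by inverse variance, and fitted temperatures were raised by 9.35 °C to match UV melts.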

[2] = melting temperature; fluorescence melt of hairpins on a sequencing array, two-state fit, raised by 9.35 °C to match UV melts; details: sodium 0.088 M
How it was run: as §1

Sequence	folding enthalpy [1]	Tm [2]
GAACCCGAAAGGGCGTTC ((((((....)))..)))	-11.9 kcal/mol	33.7 °C
GAACCCGAAAGGGCTTC ((((((....))).)))	-15 kcal/mol	46.3 °C
GAACGCCCGAAAGGGTTC (((..(((....))))))	-10.8 kcal/mol	30.3 °C
GAACGCGAAAGCGCTTTC ((((((....)))..)))	-8.13 kcal/mol	29.7 °C
GAACGCGAAAGCGGCTTC ((((((....)))..)))	-14.9 kcal/mol	53.3 °C
GAACGCGAAAGCGGTTC ((((((....))).)))	-14.3 kcal/mol	57.3 °C
GAACGCGAAAGCGTTTTC ((((((....)))..)))	-11.6 kcal/mol	56.6 °C
GAACGCGGAAACACGTTC (((((.(....).)))))	-45.6 kcal/mol	48.1 °C
GAACGGGGAAACCTGTTC ((((.((....)).))))	-32.4 kcal/mol	49 °C
GAACTCGGAAACGAGCTC ((.((((....)))).))	-19 kcal/mol	42.2 °C
GAACTCGGAAACGAGTCC (.(((((....))))).)	-14.6 kcal/mol	43.4 °C
GAACTCGGAAACGGGTTC ((((.((....)).))))	-35.1 kcal/mol	50.4 °C
GAACTGAAAAGTTC (((((....)))))	-24.3 kcal/mol	46.6 °C
GAACTGGGAAACCGGTTC ((((.((....)).))))	-39.6 kcal/mol	50.1 °C
GAACTGGGAAACTGGTTC ((((..(....)..))))	-25.8 kcal/mol	33.3 °C
GAAGAACCGAAAGGTTTC (((..(((....))))))	-11.5 kcal/mol	33 °C
GAAGAAGGAAACTCCTTC ((((.((....)).))))	-19.2 kcal/mol	30.7 °C
GAAGACGAAAGTCCTTTC ((((((....)))..)))	-11.6 kcal/mol	29.6 °C
GAAGACGAAAGTCGATTC ((((((....)))..)))	-24.1 kcal/mol	47.4 °C
GAAGACGAAAGTCTCTTC ((((((....)))..)))	-23.9 kcal/mol	51.6 °C
GAAGACGGAAACGCCTTC ((((.((....)).))))	-26.5 kcal/mol	45.6 °C
GAAGACGGAAACGTCTCC (.(((((....))))).)	-12.6 kcal/mol	39.3 °C
GAAGATACGAAAGTATTC (((..(((....))))))	-8.74 kcal/mol	27.7 °C

Sequence	folding enthalpy [1]	Tm [2]
GAAGCACGAAAGTGATTC (((.(((....))).)))	-35.1 kcal/mol	60 °C
GAAGCAGGAAACCGCTTC (((((.(....).)))))	-30.4 kcal/mol	47.1 °C
GAAGCCGAAAGGCAATTC ((((((....)))..)))	-13.7 kcal/mol	39.6 °C
GAAGCCGAAAGGCATTC ((((((....))).)))	-11.1 kcal/mol	40.6 °C
GAAGCCGGAAACAGCTTC (((((.(....).)))))	-29.2 kcal/mol	42.8 °C
GAAGCGCCGAAAGGCTTC (((..(((....))))))	-10.5 kcal/mol	32.3 °C
GAAGCGGCGAAAGCCTTC (((..(((....))))))	-10.2 kcal/mol	28.5 °C
GAAGCTGGAAACAGCCTC ((.((((....)))).))	-13.8 kcal/mol	32.6 °C
GAAGGACGAAAGTCGTTC (((.(((....))).)))	-37.1 kcal/mol	51.9 °C
GAAGGACGAAAGTCTTTC (((.(((....))).)))	-25 kcal/mol	46.3 °C
GAAGGAGGAAACCCCTTC (((((.(....).)))))	-31.3 kcal/mol	36.9 °C
GAAGGAGGAAACTCCTTC (((((((....)))))))	-33.6 kcal/mol	58.3 °C
GAAGGCCGAAAGGCGTTC (((.(((....))).)))	-26.3 kcal/mol	57 °C
GAAGGCGAAAGCCCCTTC ((((((....)))..)))	-9.89 kcal/mol	35.1 °C
GAAGGCGAAAGCCCGTTC ((((((....)))..)))	-12 kcal/mol	27.2 °C
GAAGGCGAAAGCCGCTTC ((((((....)))..)))	-13.6 kcal/mol	56.2 °C
GAAGGCGAAAGCCGGTTC ((((((....)))..)))	-9.54 kcal/mol	43.4 °C
GAAGGCGAAAGCCGTTC ((((((....))).)))	-8.18 kcal/mol	43 °C
GAAGGGACGAAAGTCTTC (((..(((....))))))	-11.8 kcal/mol	26.7 °C
GAAGGGGGAAACCCCCTC ((.((((....)))).))	-12.7 kcal/mol	42.4 °C
GAAGGTGGAAACACTTTC (((.(((....))).)))	-24.9 kcal/mol	38 °C
GAAGGTGGAAACGCCTTC (((((.(....).)))))	-31.9 kcal/mol	51.9 °C
GAAGTCGGAAACGACCTC ((.((((....)))).))	-13.6 kcal/mol	37.2 °C

Sequence	folding enthalpy [1]	Tm [2]
GAAGTGAAAACTTC (((((....)))))	-23.2 kcal/mol	43.1 °C
GAAGTGGCGAAAGCCTTC (((..(((....))))))	-11.4 kcal/mol	31.4 °C
GAAGTTGGAAACAACCTC ((.((((....)))).))	-15 kcal/mol	27.4 °C
GAAGTTGGAAACAACTTC (((((((....)))))))	-41.2 kcal/mol	57.3 °C
GAAGTTGGAAACAGCTTC ((((.((....)).))))	-38.7 kcal/mol	44.4 °C
GAATAACCGAAAGGTTTC (((..(((....))))))	-15.1 kcal/mol	25.6 °C
GAATAACGAAAGTTTTTC (((.(((....))).)))	-28.6 kcal/mol	32 °C
GAATAAGAAATTATTC ((((((....))))))	-10.4 kcal/mol	31.9 °C
GAATACGAAAGTAATTC ((((((....))).)))	-13.6 kcal/mol	34.1 °C
GAATACGAAAGTATTC ((((((....))))))	-34.4 kcal/mol	55.5 °C
GAATACGGAAACGTGTTC (((.(((....))).)))	-33.2 kcal/mol	47.1 °C
GAATAGACGAAAGTCTTC (((..(((....))))))	-11.8 kcal/mol	26.1 °C
GAATAGCGAAAGCTGTTC (((.(((....))).)))	-39.9 kcal/mol	51.5 °C
GAATAGCGAAAGCTTTTC (((.(((....))).)))	-20.6 kcal/mol	36.6 °C
GAATAGGAAACTATTC ((((((....))))))	-31 kcal/mol	40.7 °C
GAATATGAAAATATTC ((((((....))))))	-24.6 kcal/mol	39.8 °C
GAATATGGAAACGTATTC (((((.(....).)))))	-25.3 kcal/mol	34.2 °C
GAATCACGAAAGTGCTTC (((.(((....))).)))	-20.8 kcal/mol	38.5 °C
GAATCACGAAAGTGTTTC (((.(((....))).)))	-24.7 kcal/mol	41.5 °C
GAATCCGAAAGGACCTTC ((((((....)))..)))	-12.7 kcal/mol	30.3 °C
GAATCCGAAAGGAGTTC ((((((....))).)))	-15.9 kcal/mol	35.3 °C
GAATCCGAAAGGATATTC ((((((....)))..)))	-13.1 kcal/mol	33.6 °C
GAATCGCGAAAGCGTTC (((.(((....))))))	-12.3 kcal/mol	42 °C

Sequence	folding enthalpy [1]	Tm [2]
GAATCGGGAAACCGACTC ((.((((....)))).))	-20.4 kcal/mol	35.1 °C
GAATGAGGAAACTCGTTC (((.(((....))).)))	-32.3 kcal/mol	43.9 °C
GAATGCCGAAAGGCCTTC (((.(((....))).)))	-17 kcal/mol	41.3 °C
GAATGCCGAAAGGCTTC (((.(((....))))))	-13.2 kcal/mol	43.6 °C
GAATGCGAAAGCAACTTC ((((((....)))..)))	-13 kcal/mol	36 °C
GAATGCGAAAGCACTTTC ((((((....)))..)))	-10.4 kcal/mol	28.9 °C
GAATGCGAAAGCAGTTTC ((((((....)))..)))	-11.7 kcal/mol	31.3 °C
GAATGCGAAAGCATCTTC ((((((....)))..)))	-23.4 kcal/mol	53 °C
GAATGCGGAAACGCATTC (((((((....)))))))	-39.1 kcal/mol	67.5 °C
GAATGGCGAAAGCCCTTC (((.(((....))).)))	-20 kcal/mol	38.4 °C
GAATGGGGAAACTCATTC (((((.(....).)))))	-32.4 kcal/mol	40.1 °C
GAATGTGCGAAAGCATTC (((..(((....))))))	-9.5 kcal/mol	29.3 °C
GAATGTGGAAACATATTC ((((.((....)).))))	-33.2 kcal/mol	35.1 °C
GAATTACGAAAGTATTTC (((.(((....))).)))	-19.6 kcal/mol	35.2 °C
GAATTCCCGAAAGGGTTC (((..(((....))))))	-13 kcal/mol	28 °C
GAATTGCGAAAGCACTTC (((.(((....))).)))	-21.1 kcal/mol	40.7 °C
GAATTGCGAAAGCATTC (((.(((....))))))	-13.6 kcal/mol	36.1 °C
GAATTGCGAAAGCATTTC (((.(((....))).)))	-21.7 kcal/mol	44.8 °C
GAATTGGGAAACCGATTC ((((.((....)).))))	-36.4 kcal/mol	43.4 °C
GAATTTGGAAACAAATCC (.(((((....))))).)	-13.9 kcal/mol	29.2 °C
GACAAACGAAAGTTGTC (((.(((....))))))	-29.1 kcal/mol	48.2 °C
GACAAAGAAATTTGTC ((((((....))))))	-27.6 kcal/mol	43.4 °C
